Paper PMC6585414 (Infection and Drug Resistance, 2019)
No end group written: not given here.

How the values were obtained:
[1] = Serum biochemical factors after intraperitoneal injection; type: in vivo, mouse; conditions: blood 48 h after the injection, mean ± standard deviation
Outline: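 Mice given PBS (control) or peptide at 50 or 100 μg/mouse by single ip injection (100 μL/mouse). Blood (0.2 mL) drawn 48 h later and serum GPT, GOT, total bilirubin and uric acid quantified. Five mice per group. Data shown as mean ± SD, compared by ANOVA, p<0.05 taken as significant.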

[2] = test system: human embryonic kidney cells (HEK-293); assay: MTT cytotoxicity assay; type: cell-based; conditions: 1.56–50 μg/mL, 48 h, 37°C, in words (Figure 6)
Outline: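 HEK-293 cells seeded fresh at 1×10^5 cells/well, exposed to twofold serial peptide dilutions (1.56–50 μg/mL) at 37°C in 5% CO2 for 48 h. MTT (5 mg/mL stock, 10 μL) then added for 4 h. Formazan dissolved in 100% DMSO, absorbance read at 575 nm, percentage viable cells derived. Triplicate, three independent repeats, mean ± SD.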

Substance	Serum level of GOT ([1]; 50 μg/mouse ip) [U/L]	Serum level of GPT ([1]; 50 μg/mouse ip) [U/L]	Serum level of TBIL ([1]; 50 μg/mouse ip) [mg/dL]	Serum level of UA ([1]; 50 μg/mouse ip) [mg/dL]	Serum level of GOT ([1]; 100 μg/mouse ip) [U/L]	Serum level of GPT ([1]; 100 μg/mouse ip) [U/L]	Serum level of TBIL ([1]; 100 μg/mouse ip) [mg/dL]	Serum level of UA ([1]; 100 μg/mouse ip) [mg/dL]	Cytotoxic activity against HEK-293 [2]
FFHHIFRGAVHVGKTIHRLVTG-NH2 [I9A-piscidin-1]	8.96±1.12	6.67±0.47	0.21 ± 0.06	0.42 ± 0.07	10.86±1.07	7.17±0.37	0.51 ± 0.09	0.87 ± 0.09	–
FFHHIFRGIVHVGKTAHRLVTG-NH2 [I16A-piscidin-1]	9.22±0.90	5.92±1.10	0.20 ± 0.04	0.39 ± 0.12	11.08±0.94	7.33±1.10	0.53 ± 0.08	0.77 ± 0.14	–
FFHHIFRGIVHVGKTIHRLVTG-NH2 [Piscidin-1, reference compound]	9.48±1.06	5.83±0.52	0.19 ± 0.04	0.45 ± 0.06	10.64±0.97	4.62±0.42	0.27 ± 0.07	0.53 ± 0.08	highest cytotoxic activity
FFHHIFRGIVHVGKTKHRLVTG-NH2 [I16K-piscidin-1]	8.88±0.86	6.43±0.86	0.20 ± 0.05	0.41 ± 0.11	8.53±1.15	–	–	–	lowest activity against HEK-293 cells compared to other peptides
FFHHIFRGKVHVGKTIHRLVTG-NH2 [I9K-piscidin-1]	9.27±0.78	6.26±0.22	0.18 ± 0.07	0.43 ± 0.05	10.32±0.88	6.86±0.82	0.48 ± 0.10	0.81 ± 0.07	–
